From paper PMC2864424 (Current Chemical Genomics, 2010)
Read-outs that look alike come from different tables or passages of the source.

Tests used:
OATP1B1 [1] = target: T1, OATP1B1 (Homo sapiens, UniProt Q9Y6L6); format: cell-based; conditions: for preferential / selective inhibition of OATP1B1-mediated FMTX transport: compared with OATP1B3
T1 sequence (Q9Y6L6 1-691): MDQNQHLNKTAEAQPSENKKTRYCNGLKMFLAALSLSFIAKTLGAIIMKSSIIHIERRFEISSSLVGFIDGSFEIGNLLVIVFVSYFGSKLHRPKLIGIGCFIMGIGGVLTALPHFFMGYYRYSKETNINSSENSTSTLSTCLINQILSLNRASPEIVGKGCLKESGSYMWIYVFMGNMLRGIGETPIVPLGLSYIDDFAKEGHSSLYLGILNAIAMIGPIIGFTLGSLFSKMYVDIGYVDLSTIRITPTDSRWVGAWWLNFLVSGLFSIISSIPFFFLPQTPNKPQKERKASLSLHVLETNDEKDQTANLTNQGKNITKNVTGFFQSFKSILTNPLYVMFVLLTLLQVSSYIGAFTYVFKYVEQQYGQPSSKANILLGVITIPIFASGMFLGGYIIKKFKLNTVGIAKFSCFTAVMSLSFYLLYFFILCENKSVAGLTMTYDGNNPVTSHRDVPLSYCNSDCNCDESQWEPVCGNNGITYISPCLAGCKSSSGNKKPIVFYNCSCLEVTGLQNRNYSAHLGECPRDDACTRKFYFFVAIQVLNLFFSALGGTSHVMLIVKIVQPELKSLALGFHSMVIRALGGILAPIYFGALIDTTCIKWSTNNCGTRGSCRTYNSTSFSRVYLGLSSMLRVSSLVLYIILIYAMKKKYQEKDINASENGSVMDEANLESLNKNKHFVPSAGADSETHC

[2] = tested on: OATP1B1 and OATP1B3 (not distinguished); format: cell-based, human; conditions: human, CHO cells stably expressing OATP1B1 or OATP1B3, pH 7.4, probe FMTX, 5 µM
OATP1B1 [3] = conditions: read-out: Ki, inhibition of OATP1B1-mediated pitavastatin uptake; cited from earlier work
OATP1B3 [4] = target: T2, OATP1B3 (Homo sapiens, UniProt Q9NPD5); format: cell-based; conditions: for preferential inhibition of OATP1B3-mediated FMTX transport: compared with OATP1B1
T2 sequence (Q9NPD5 1-702): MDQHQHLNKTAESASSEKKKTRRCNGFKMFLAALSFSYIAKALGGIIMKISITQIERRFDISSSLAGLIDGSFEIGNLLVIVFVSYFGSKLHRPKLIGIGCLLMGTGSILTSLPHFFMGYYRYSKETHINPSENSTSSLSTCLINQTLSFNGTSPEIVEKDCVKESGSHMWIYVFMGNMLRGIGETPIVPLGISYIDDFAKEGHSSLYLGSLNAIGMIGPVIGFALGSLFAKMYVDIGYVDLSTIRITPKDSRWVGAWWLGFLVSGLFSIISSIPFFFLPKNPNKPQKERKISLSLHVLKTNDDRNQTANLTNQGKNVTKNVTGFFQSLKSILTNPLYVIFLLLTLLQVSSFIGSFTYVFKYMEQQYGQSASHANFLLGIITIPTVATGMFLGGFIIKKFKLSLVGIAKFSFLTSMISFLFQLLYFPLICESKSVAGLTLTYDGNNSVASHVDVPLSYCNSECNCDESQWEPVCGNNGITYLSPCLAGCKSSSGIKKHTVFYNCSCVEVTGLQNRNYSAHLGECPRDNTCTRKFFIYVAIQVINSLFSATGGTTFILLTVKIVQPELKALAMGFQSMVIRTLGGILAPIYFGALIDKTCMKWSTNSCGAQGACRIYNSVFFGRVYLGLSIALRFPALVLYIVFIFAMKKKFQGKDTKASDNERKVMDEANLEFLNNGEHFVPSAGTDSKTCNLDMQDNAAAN

OATP2B1 = conditions: cited from earlier work
OATP1B1 [5] = target: T1, OATP1B1; format: cell-based; conditions: 24-well plates
OATP1B3 [6] = target: T2, OATP1B3; format: cell-based
Method in brief: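 Stably transfected CHO cells were grown at 37 °C, 5% CO2 in DMEM with 10% FBS, L-proline and 500 μg/ml G-418, passaged twice weekly and used up to passage 55. Cells were washed with 37 °C uptake buffer (pH 7.4) and incubated with fluorescent compound at 37 °C. Cells were then washed four times with ice-cold buffer and lysed in 1% Triton X-100. Fluorescence was read at 485/528 nm, with Vmax expressed per mg protein per min.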

wild-type CHO cells = assay: FMTX uptake into wild-type CHO cells, 96-well plates; format: cell-based, Chinese Hamster; conditions: 5 μM FMTX, 30 min, room temperature
Method in brief: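 Cells were washed three times with room-temperature buffer and given 5 µM FMTX for 30 min at room temperature. They were then washed four times and lysed in 1% Triton X-100 in PBS. Fluorescence was read at ex 485/em 528 nm.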

OATP1B1 and OATP1B3 = format: cell-based, human; conditions: primary screen of FMTX uptake by OATP1B1 or OATP1B3
OATP1B1 [7] = conditions: read-out: Ki, inhibition of fexofenadine transport, OATP1B1; cited from earlier work
OATP1B3 [8] = conditions: read-out: Ki, inhibition of fexofenadine transport, OATP1B3; cited from earlier work
OATP1B1 [9] = conditions: read-out: Ki, inhibition of BSP transport, OATP1B1; cited from earlier work
OATP1B3 [10] = conditions: read-out: Ki, inhibition of BSP transport, OATP1B3; cited from earlier work
OATP1B1 [11] = conditions: read-out: IC50, inhibition of bosentan transport, OATP1B1; ref Treiber et al. 5; cited from earlier work
OATP1B3 [12] = conditions: read-out: IC50, inhibition of bosentan transport, OATP1B3; ref Treiber et al. 5; cited from earlier work
OATP1B1 [13] = conditions: read-out: IC50, inhibition of Ro 48-5033 uptake, OATP1B1; ref Treiber et al. 5; cited from earlier work
OATP1B3 [14] = conditions: read-out: IC50, inhibition of Ro 48-5033 uptake, OATP1B3; ref Treiber et al. 5; cited from earlier work
[15] = substrate: O=C1OC2(c3ccc(O)cc3Oc3cc(O)ccc32)c2ccccc21; format: cell-based, human; conditions: other: 37 °C, 2 min, 24-well plates, net uptake
[16] = 5 μM FMTX, 30 min, room temperature, 96-well plates
[17] = 5 μM FMTX, 30 min, room temperature, 96-well plates, no inhibitor

## O=C(COc1ccc(Cl)cc1)N1CCN(Cc2ccc3c(c2)OCO3)CC1 [Fipexide]
OATP1B1 [1]
  preferential / selective inhibition of OATP1B1-mediated FMTX transport: preferentially inhibited OATP1B1

## CC(C)C[C@H]1C(=O)N2CCC[C@H]2[C@]2(O)O[C@](NC(=O)[C@@H]3C=C4c5cccc6[nH]cc(c56)C[C@H]4N(C)C3)(C(C)C)C(=O)N12 [Ergocryptine]
OATP1B1 [1]
  preferential / selective inhibition of OATP1B1-mediated FMTX transport: preferentially inhibited OATP1B1

## CN(Cc1cnc2nc(N)nc(N)c2n1)c1ccc(C(=O)N[C@@H](CCC(=O)O)C(=O)O)cc1 [methotrexate]
[2]
  inhibition at 30 min, 100 µM: 30%
OATP1B1 [3]
  Ki: > 300 µM

## Bromocryptine
OATP1B1 [1]
  preferential / selective inhibition of OATP1B1-mediated FMTX transport: preferentially inhibited OATP1B1

## CC(=O)[C@H]1CC[C@H]2[C@@H]3CCC4=CC(=O)CC[C@]4(C)[C@H]3CC[C@]12C [progesterone]
OATP1B1 [1]
  IC50: 5.4 ± 1.9 µM
OATP1B1 [1]; [16]
  effect on OATP1B1-mediated FMTX uptake: inhibited
OATP1B3 [4]
  EC50: 0.2 µM
OATP1B3 [4]; [16]
  effect on OATP1B3-mediated FMTX uptake: stimulated
OATP2B1
  effect on OATP2B1-mediated estrone-3-sulfate uptake: stimulate

## CCOc1cc(CC(=O)N[C@@H](CC(C)C)c2ccccc2N2CCCCC2)ccc1C(=O)O [Repaglinide]
OATP1B1 [1]
  preferential / selective inhibition of OATP1B1-mediated FMTX transport: preferentially inhibited OATP1B1

## fluorescein-methotrexate [FMTX]
OATP1B1 [1]; [16]
  typical uptake, OATP1B1-expressing cells: 15,060 ± 1,540 fluorescent units
OATP1B1 [1]; [17]
  signal-to-basal ratio of uptake, OATP1B1: 3.4
OATP1B3 [4]; [16]
  typical uptake, OATP1B3-expressing cells: 33,880 ± 3,645 fluorescent units
OATP1B3 [4]; [17]
  signal-to-basal ratio of uptake, OATP1B3: 7.7
OATP1B1 [5]; 1 µM, 30 min
  transported by OATP1B1: transported
OATP1B1 [5]; 1 µM, 30 min, versus wild-type CHO
  uptake signal, OATP1B1: about 3 fold
OATP1B1 [5]; 37 °C, 2 min
  Vmax, OATP1B1: 961 ± 198 fluorescent units/mg protein * min
OATP1B1 [5]; read-out: apparent Km, OATP1B1, 37 °C, 2 min, net uptake
  Km: 3.8 ± 0.7 µM
OATP1B3 [6]; 1 µM, 30 min, 24-well plates, versus wild-type CHO
  uptake signal, OATP1B3: about 4.5 fold
OATP1B3 [6]; 37 °C, 2 min, 24-well plates
  Vmax, OATP1B3: 4772 ± 709 fluorescent units/mg protein * min
OATP1B3 [6]; Vmax/Km compared
  fold higher transport efficiency of OATP1B3 than OATP1B1: 2–3 fold
OATP1B3 [6]; read-out: apparent Km, OATP1B3, 37 °C, 2 min, 24-well plates, net uptake
  Km: 7.9 ± 2 µM
wild-type CHO cells
  typical uptake, wild-type CHO cells: 4,400 ± 80 fluorescent units

## Cc1ncc([N+](=O)[O-])n1CCO [Metronidazole]
[2]
  IC50 at 30 min: > 100 µM

## Alexa Fluor® 488 methotrexate [AMTX]
OATP1B3 [6]; 1 µM, 30 min, 24-well plates
  substrate of OATP1B3: not transported

## C[C@H]1C[C@H]2[C@@H]3CCC4=CC(=O)C=C[C@]4(C)[C@@]3(Cl)[C@@H](O)C[C@]2(C)[C@@]1(O)C(=O)CO [Beclomethasone]
OATP1B3 [4]; FMTX uptake IC50 values
  selectivity for OATP1B3 over OATP1B1: about 5 fold
OATP1B3 [4]
  preferential inhibition of OATP1B3-mediated FMTX transport: preferential inhibitors
OATP1B3 [4]; listed as beclamethasone
  preferential inhibition of OATP1B3-mediated FMTX transport: preferentially inhibited OATP1B3

## CCOC(=O)Nc1ccc2c(c1)N(C(=O)CCN1CCOCC1)c1ccccc1S2 [Moricizine]
OATP1B3 [4]
  preferential inhibition of OATP1B3-mediated FMTX transport: preferentially inhibited OATP1B3

## CO[C@H]1/C=C/O[C@@]2(C)Oc3c(C)c(O)c4c(O)c(c(/C=N/N5CCN(C)CC5)c(O)c4c3C2=O)NC(=O)/C(C)=C\C=C\[C@H](C)[C@H](O)[C@@H](C)[C@@H](O)[C@@H](C)[C@H](OC(C)=O)[C@@H]1C [Rifampicin]
[2]
  IC50 at 30 min: 1.3 to 1.5 µM
OATP1B1 and OATP1B3
  Prestwick library screening result: strongest inhibitors
OATP1B1 [7]
  Ki: 0.5 µM
OATP1B3 [8]
  Ki: 1.5 µM
OATP1B1 [9]
  Ki: 17 µM
OATP1B3 [10]
  Ki: 5 µM
OATP1B1 [11]
  IC50: 3.2 µM
OATP1B3 [12]
  IC50: 1.6 µM
OATP1B1 [13]
  IC50: ~50 µM
OATP1B3 [14]
  IC50: 0.8 µM

## O=C1OC2(c3ccc(O)cc3Oc3cc(O)ccc32)c2ccccc21 [fluorescein]
OATP1B1 [5]; 1 µM, 30 min
  transported by OATP1B1: transported
OATP1B3 [6]; human, CHO cells stably expressing OATP1B3, pH 7.4
  Km at 2 min: 82 ± 10 µM

## O=C(O)c1cccnc1Nc1cccc(C(F)(F)F)c1 [Niflumic acid]
OATP1B1 [1]
  preferential / selective inhibition of OATP1B1-mediated FMTX transport: preferentially inhibited OATP1B1

## CCN1C[C@]2(COC)[C@H](O)C[C@H](OC)[C@@]34[C@@H]5C[C@@]6(O)[C@H](OC(=O)c7ccccc7)[C@@H]5[C@@](OC(C)=O)([C@@H]([C@H](OC)[C@H]23)[C@@H]14)[C@@H](O)[C@@H]6OC [Aconitine]
[2]
  IC50 at 30 min: > 100 µM

## CCOC(=O)c1cncn1[C@H](C)c1ccccc1 [Etomidate]
[2]
  IC50 at 30 min: > 100 µM

## CC(C)(C)NC(=O)[C@@H]1C[C@@H]2CCCC[C@@H]2CN1C[C@@H](O)[C@H](Cc1ccccc1)NC(=O)[C@H](CC(N)=O)NC(=O)c1ccc2ccccc2n1 [saquinavir]
OATP1B1 and OATP1B3
  Prestwick library screening result: strongest inhibitors

## O=c1[nH]c(=O)n([C@H]2C[C@H](O)[C@@H](CO)O2)cc1C(F)(F)F [Trifluridine]
[2]
  IC50 at 30 min: > 100 µM

B1: OATP1B1 (Homo sapiens) (protein)
chain: T1 sequence (Q9Y6L6 1-691)
[15]
  Km: 38 ± 5 µM
